Assay results as given in PMC7745752 (The Journal of General Physiology, 2020).
Numbering of substitutions follows the chain as printed.

Columns and labels:
[1] = target: T1, TRPV3 E682Q/D727N (Mus musculus, UniProt Q8K424, D727N/E682Q); assay: cell-based Ca2+ assay
T1 sequence (Q8K424 1-791 E682Q/D727N): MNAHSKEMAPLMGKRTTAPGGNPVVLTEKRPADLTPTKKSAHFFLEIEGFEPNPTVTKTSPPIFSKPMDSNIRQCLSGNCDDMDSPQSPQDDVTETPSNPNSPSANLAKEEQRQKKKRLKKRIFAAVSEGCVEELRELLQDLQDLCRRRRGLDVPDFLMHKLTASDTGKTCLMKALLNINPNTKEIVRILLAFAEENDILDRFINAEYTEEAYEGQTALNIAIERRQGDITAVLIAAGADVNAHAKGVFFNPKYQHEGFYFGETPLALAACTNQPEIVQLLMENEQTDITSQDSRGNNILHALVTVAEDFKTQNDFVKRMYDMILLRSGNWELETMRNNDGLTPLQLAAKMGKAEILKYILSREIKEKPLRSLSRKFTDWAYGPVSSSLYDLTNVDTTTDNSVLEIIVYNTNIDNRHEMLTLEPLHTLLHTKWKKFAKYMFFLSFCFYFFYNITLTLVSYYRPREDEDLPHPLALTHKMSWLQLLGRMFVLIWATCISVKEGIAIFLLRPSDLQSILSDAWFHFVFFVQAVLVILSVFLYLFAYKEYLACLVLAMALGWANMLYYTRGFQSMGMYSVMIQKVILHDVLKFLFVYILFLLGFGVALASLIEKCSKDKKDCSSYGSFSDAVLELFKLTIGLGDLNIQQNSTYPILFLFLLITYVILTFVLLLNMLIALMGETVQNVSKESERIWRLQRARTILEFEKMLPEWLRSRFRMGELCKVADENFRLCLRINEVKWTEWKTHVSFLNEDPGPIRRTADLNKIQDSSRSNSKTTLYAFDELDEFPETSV
In short: (§1)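 Ca2+ plate assay with FlexStation in HEK293 cells transiently expressing mutant mouse TRPV3. Fluo-4/AM loading was 5 µM for 60 min at 37°C in pH 7.4 ECS with probenecid; cells were then washed. Agonist was delivered robotically at varied concentrations, each well dosed once. Read-out was ex 494/em 525 nm at 0.67 Hz. AUC was normalized to the plate maximum, and EC50 was obtained by Hill fitting.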

[2] = target: T2, TRPV3 E689Q/D727N (Mus musculus, UniProt Q8K424, D727N/E689Q); assay: cell-based Ca2+ assay
T2 sequence (Q8K424 1-791 E689Q/D727N): T1 sequence (Q8K424 1-791 E682Q/D727N) with Q682E, E689Q
In short: as §1

[3] = target: T3, TRPV3 E682Q/E689Q/D727N (QQN) (Mus musculus, UniProt Q8K424, D727N/E682Q/E689Q); assay: cell-based Ca2+ assay
T3 sequence (Q8K424 1-791 E682Q/E689Q/D727N): T1 sequence (Q8K424 1-791 E682Q/D727N) with E689Q
In short: (§2)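 Mouse TRPV3 (WT or mutant) was transfected into HEK293 cells in 96-well plates. Cells were loaded with 5 µM Fluo-4/AM, 0.02% Pluronic F-127 and 0.1% BSA in HEPES ECS (pH 7.4) at 37°C for 60 min, with 2 mM probenecid throughout. 2-APB was added once per well in ECS, or in Mes acidic solution giving final pH 5.6. AUC was normalized to the plate maximum, and EC50 at each pH came from a Hill fit.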

[4] = target: T4, WT mouse TRPV3 (Mus musculus, UniProt Q8K424); assay: whole-cell voltage-clamp recording in transfected HEK293 cells; format: cell-based; conditions: 300 µM carvacrol; for repeated stimulations needed to approach the maximal response: 30-s applications
T4 sequence (Q8K424 1-791): T1 sequence (Q8K424 1-791 E682Q/D727N) with Q682E, N727D
In short: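 Sensitization by intracellular pH: 300 µM carvacrol was applied repeatedly in whole-cell mode to HEK293 cells expressing mouse TRPV3. External solution was pH 7.4, nominally Ca2+-free. pHi was set to 7.2, 6.5 or 6.0 by CsCl/EGTA pipette solutions. The stimulation reaching maximal response was noted. Temperature was 22–24°C.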

[5] = target: T3, TRPV3 E682Q/E689Q/D727N (QQN); assay: whole-cell voltage-clamp recording in transfected HEK293 cells; format: cell-based
[6] = target: T4, WT mouse TRPV3; assay: cell-based Ca2+ assay; conditions: pH 7.4 vs pH 5.6
In short: as §2

[7] = system: TRPV3 C-terminal double and triple mutants (E682Q, E689Q, D727N combinations); assay: cell-based Ca2+ assay; set-up: species or system mouse; conditions: pH 7.4 vs pH 5.6
In short: as §2

[8] = target: T5, TRPV3 E631A (Mus musculus, UniProt Q8K424, E631A); assay: whole-cell voltage-clamp recording in transfected HEK293 cells; format: cell-based; conditions: n = 3
T5 sequence (Q8K424 1-791 E631A): T1 sequence (Q8K424 1-791 E682Q/D727N) with E631A, Q682E, N727D
In short: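 Whole-cell clamp at 22–24°C of HEK293 cells transiently expressing mutant mouse TRPV3. Pipette: 140 mM CsCl, 1 EGTA, pH 7.2. Bath: nominally Ca2+-free. 30 µM 2-APB was perfused at pHe 7.4, then in pH 5.0 Mes-buffered solution. Ramps ran −100 to +100 mV over 200 ms every second from 0 mV holding. Current ratio pHe 5.0/7.4 was taken at ±100 mV.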

EC50 [1] [µM]	EC50 [2] [µM]	EC50 [3] [µM]	repeated stimulations needed to approach the maximal response ([4]; pHi 6.0, external pH 7.4)	repeated stimulations needed to approach the maximal response ([4]; pHi 7.2, external pH 7.4)	stimulation at which the highest level of response was reached ([5]; 300 µM carvacrol, 30-s applications, pHi 7.2, external pH 7.4)	ratio for 2-APB EC50 values obtained at pH 7.4 and pH 5.6 [6]	ratio for 2-APB EC50 values obtained at pH 7.4 and pH 5.6 ([3]; pH 7.4 vs pH 5.6)	ratio for 2-APB EC50 values obtained at pH 7.4 and pH 5.6 [7]	5.0:7.4 pH ratio of 2-APB-evoked current ([8]; +100 mV)	5.0:7.4 pH ratio of 2-APB-evoked current ([8]; −100 mV)	delay in current development after the addition of 2-APB ([5]; 5 µM 2-APB, pHe 6.5, nominally Ca2+-free bath) [s]	SMILES	decrease of carvacrol-evoked TRPV3 current by pH 5.5 compared with pH 7.4 ([4]; presensitized cells, +80 mV, nominally Ca2+-free bath) [%]
197 ± 7.8	60.2 ± 3.2	119 ± 7.6	five	~14	first stimulation							Cc1ccc(C(C)C)cc1O [carvacrol]	~50
						~15	0.92	< 4.6	0.98 ± 0.09	1.02 ± 0.03	~30	NCCOB(c1ccccc1)c1ccccc1 [2-APB, 2-aminoethoxydiphenyl borate]	
